Assay results from ChEMBL document CHEMBL4689842, “EUbOPEN Chemogenomics Library wave 1” (2021).

Assays:
Fibroblast = experiment: Incucyte cell viability with human fibroblast; type: toxicity, cell-based; conditions: 10 µM, compound concentration 10 uM; note: filed as whole numbers so only -1 and 0 and 1 occur
HEK-293T = experiment: Multiplex assay against HEK293T; type: toxicity, cell-based; conditions: human;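 for Population Tubulin-Different-Phenotype (%): share of the cells with healthy nuclei that show this phenotype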
Procedure, shortened: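 Imaging took place on a CQ1 microscope at 37°C and 5% CO2 once compound had been added to live cells stained at seeding with Hoechst33342, BioTracker Green Microtubule Cytoskeleton Dye, MitoTracker Red and Annexin V Alexa Fluor 680. CellPathfinder machine-learning gating classed cells as Hoechst high-intensity objects or normal cells, classed normal cells as having healthy, pyknosed or fragmented nuclei, and classed pyknosed cells as mitotic or apoptotic. Tubulin, mitochondrial-mass and membrane-permeability phenotypes are per cents of the healthy-nucleus cells.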

[1] = 12 h, 1 µM, compound concentration 1 uM, replicate 1
[2] = 12 h, 1 µM, compound concentration 1 uM, replicate 2
[3] = 12 h, 10 µM, compound concentration 10 uM, replicate 1
[4] = 12 h, 10 µM, compound concentration 10 uM, replicate 2
[5] = 24 h, 1 µM, compound concentration 1 uM, replicate 1
[6] = 24 h, 1 µM, compound concentration 1 uM, replicate 2
[7] = 24 h, 10 µM, compound concentration 10 uM, replicate 1
[8] = 24 h, 10 µM, compound concentration 10 uM, replicate 2
[9] = 48 h, 1 µM, compound concentration 1 uM, replicate 1
[10] = 48 h, 1 µM, compound concentration 1 uM, replicate 2
[11] = 48 h, 10 µM, compound concentration 10 uM, replicate 1
[12] = 48 h, 10 µM, compound concentration 10 uM, replicate 2

With `Cl.Cl.Nc1ncnc2c1c(-c1cccc(OCc3ccccc3)c1)cn2[C@H]1C[C@@H](CN2CCC2)C1` the “Growth Rate” value (Fibroblast; 6 h, replicate number 1, timepoint 6 hours) was 0, the “Growth Rate” value (Fibroblast; 12 h, replicate number 1, timepoint 12 hours) was 0 and the “Growth Rate” value (Fibroblast; 18 h, replicate number 1, timepoint 18 hours) was 0. The “Growth Rate” value (Fibroblast; 24 h, replicate number 1, timepoint 24 hours) was 0, the “Population Apoptotic (%)” value (HEK-293T; [1]) was 69% and the “Population Fragmented Nuclei (%)” value (HEK-293T; [1]) was 13%. For the same molecule, the “Population Healthy Nuclei (%)” value (HEK-293T; [1]) was 17%, the “Population Hoechst High Intensity Objects (%)” value (HEK-293T; [1]) was 24% and the “Population Membrane Permeable-Phenotype (%)” value (HEK-293T; [1]) was 5%. For the same molecule, the “Population Mitochondria Different-Phenotype (%)” value (HEK-293T; [1]) was 94%, the “Population Mitotic Cells (%)” value (HEK-293T; [1]) was 30% and the “Population Normal (%)” value (HEK-293T; [1]) was 75%. For the same molecule, the “Population Pyknosed Nuclei (%)” value (HEK-293T; [1]) was 68%, the “Population Tubulin-Different-Phenotype (%)” value (HEK-293T; [1]) was 88% and the “Total Cell Count” value (HEK-293T; [1]) was 270. For the same molecule, the “Population Apoptotic (%)” value (HEK-293T; [2]) was 56%, the “Population Fragmented Nuclei (%)” value (HEK-293T; [2]) was 5% and the “Population Healthy Nuclei (%)” value (HEK-293T; [2]) was 23%. The “Population Hoechst High Intensity Objects (%)” value (HEK-293T; [2]) was 10%, the “Population Membrane Permeable-Phenotype (%)” value (HEK-293T; [2]) was 2% and the “Population Mitochondria Different-Phenotype (%)” value (HEK-293T; [2]) was 97%. The “Population Mitotic Cells (%)” value (HEK-293T; [2]) was 43%, the “Population Normal (%)” value (HEK-293T; [2]) was 89% and the “Population Pyknosed Nuclei (%)” value (HEK-293T; [2]) was 71%. For the same molecule, the “Population Tubulin-Different-Phenotype (%)” value (HEK-293T; [2]) was 97%, the “Total Cell Count” value (HEK-293T; [2]) was 199 and the “Population Fragmented Nuclei (%)” value (HEK-293T; [3]) was 18%. The “Population Healthy Nuclei (%)” value (HEK-293T; [3]) was 12%, the “Population Hoechst High Intensity Objects (%)” value (HEK-293T; [3]) was 20% and the “Population Membrane Permeable-Phenotype (%)” value (HEK-293T; [3]) was 3%. For the same molecule, the “Population Mitochondria Different-Phenotype (%)” value (HEK-293T; [3]) was 100%, the “Population Normal (%)” value (HEK-293T; [3]) was 79% and the “Population Pyknosed Nuclei (%)” value (HEK-293T; [3]) was 69%. For the same molecule, the “Population Tubulin-Different-Phenotype (%)” value (HEK-293T; [3]) was 84%, the “Total Cell Count” value (HEK-293T; [3]) was 264 and the “Population Apoptotic (%)” value (HEK-293T; [4]) was 95%. The “Population Fragmented Nuclei (%)” value (HEK-293T; [4]) was 21%, the “Population Healthy Nuclei (%)” value (HEK-293T; [4]) was 6% and the “Population Hoechst High Intensity Objects (%)” value (HEK-293T; [4]) was 23%. The “Population Membrane Permeable-Phenotype (%)” value (HEK-293T; [4]) was 9%, the “Population Mitochondria Different-Phenotype (%)” value (HEK-293T; [4]) was 81% and the “Population Mitotic Cells (%)” value (HEK-293T; [4]) was 4%. The “Population Normal (%)” value (HEK-293T; [4]) was 77%, the “Population Pyknosed Nuclei (%)” value (HEK-293T; [4]) was 71% and the “Population Tubulin-Different-Phenotype (%)” value (HEK-293T; [4]) was 54%. For the same molecule, the “Total Cell Count” value (HEK-293T; [4]) was 213, the “Population Apoptotic (%)” value (HEK-293T; [5]) was 70% and the “Population Fragmented Nuclei (%)” value (HEK-293T; [5]) was 14%. For the same molecule, the “Population Healthy Nuclei (%)” value (HEK-293T; [5]) was 18%, the “Population Hoechst High Intensity Objects (%)” value (HEK-293T; [5]) was 25% and the “Population Membrane Permeable-Phenotype (%)” value (HEK-293T; [5]) was 0%. The “Population Mitochondria Different-Phenotype (%)” value (HEK-293T; [5]) was 100%, the “Population Mitotic Cells (%)” value (HEK-293T; [5]) was 29% and the “Population Normal (%)” value (HEK-293T; [5]) was 75%. The “Population Pyknosed Nuclei (%)” value (HEK-293T; [5]) was 67%, the “Total Cell Count” value (HEK-293T; [5]) was 260 and the “Population Apoptotic (%)” value (HEK-293T; [6]) was 67%. For the same molecule, the “Population Fragmented Nuclei (%)” value (HEK-293T; [6]) was 7%, the “Population Healthy Nuclei (%)” value (HEK-293T; [6]) was 43% and the “Population Hoechst High Intensity Objects (%)” value (HEK-293T; [6]) was 5%. The “Population Membrane Permeable-Phenotype (%)” value (HEK-293T; [6]) was 4%, the “Population Mitochondria Different-Phenotype (%)” value (HEK-293T; [6]) was 93% and the “Population Mitotic Cells (%)” value (HEK-293T; [6]) was 32%. For the same molecule, the “Population Normal (%)” value (HEK-293T; [6]) was 94%, the “Population Pyknosed Nuclei (%)” value (HEK-293T; [6]) was 49% and the “Population Tubulin-Different-Phenotype (%)” value (HEK-293T; [6]) was 91%. For the same molecule, the “Total Cell Count” value (HEK-293T; [6]) was 213, the “Population Apoptotic (%)” value (HEK-293T; [7]) was 92% and the “Population Fragmented Nuclei (%)” value (HEK-293T; [7]) was 17%. For the same molecule, the “Population Healthy Nuclei (%)” value (HEK-293T; [7]) was 9%, the “Population Hoechst High Intensity Objects (%)” value (HEK-293T; [7]) was 22% and the “Population Membrane Permeable-Phenotype (%)” value (HEK-293T; [7]) was 0%. The “Population Mitochondria Different-Phenotype (%)” value (HEK-293T; [7]) was 100%, the “Population Mitotic Cells (%)” value (HEK-293T; [7]) was 7% and the “Population Normal (%)” value (HEK-293T; [7]) was 77%. The “Population Pyknosed Nuclei (%)” value (HEK-293T; [7]) was 73%, the “Population Tubulin-Different-Phenotype (%)” value (HEK-293T; [7]) was 80% and the “Total Cell Count” value (HEK-293T; [7]) was 278. For the same molecule, the “Population Apoptotic (%)” value (HEK-293T; [8]) was 100%, the “Population Fragmented Nuclei (%)” value (HEK-293T; [8]) was 23% and the “Population Healthy Nuclei (%)” value (HEK-293T; [8]) was 11%. For the same molecule, the “Population Hoechst High Intensity Objects (%)” value (HEK-293T; [8]) was 26%, the “Population Membrane Permeable-Phenotype (%)” value (HEK-293T; [8]) was 5% and the “Population Mitochondria Different-Phenotype (%)” value (HEK-293T; [8]) was 89%. For the same molecule, the “Population Mitotic Cells (%)” value (HEK-293T; [8]) was 0%, the “Population Normal (%)” value (HEK-293T; [8]) was 73% and the “Population Pyknosed Nuclei (%)” value (HEK-293T; [8]) was 64%. For the same molecule, the “Population Tubulin-Different-Phenotype (%)” value (HEK-293T; [8]) was 68%, the “Total Cell Count” value (HEK-293T; [8]) was 227 and the “Population Apoptotic (%)” value (HEK-293T; [9]) was 74%. For the same molecule, the “Population Fragmented Nuclei (%)” value (HEK-293T; [9]) was 20%, the “Population Healthy Nuclei (%)” value (HEK-293T; [9]) was 21% and the “Population Hoechst High Intensity Objects (%)” value (HEK-293T; [9]) was 30%. The “Population Membrane Permeable-Phenotype (%)” value (HEK-293T; [9]) was 0%, the “Population Mitochondria Different-Phenotype (%)” value (HEK-293T; [9]) was 97% and the “Population Mitotic Cells (%)” value (HEK-293T; [9]) was 25%. The “Population Normal (%)” value (HEK-293T; [9]) was 70%, the “Population Pyknosed Nuclei (%)” value (HEK-293T; [9]) was 57% and the “Population Tubulin-Different-Phenotype (%)” value (HEK-293T; [9]) was 78%. For the same molecule, the “Total Cell Count” value (HEK-293T; [9]) was 250, the “Population Apoptotic (%)” value (HEK-293T; [10]) was 64% and the “Population Fragmented Nuclei (%)” value (HEK-293T; [10]) was 6%. The “Population Healthy Nuclei (%)” value (HEK-293T; [10]) was 71%, the “Population Hoechst High Intensity Objects (%)” value (HEK-293T; [10]) was 11% and the “Population Membrane Permeable-Phenotype (%)” value (HEK-293T; [10]) was 1%. The “Population Mitochondria Different-Phenotype (%)” value (HEK-293T; [10]) was 87%, the “Population Mitotic Cells (%)” value (HEK-293T; [10]) was 35% and the “Population Normal (%)” value (HEK-293T; [10]) was 88%. For the same molecule, the “Population Pyknosed Nuclei (%)” value (HEK-293T; [10]) was 22%, the “Population Tubulin-Different-Phenotype (%)” value (HEK-293T; [10]) was 93% and the “Total Cell Count” value (HEK-293T; [10]) was 263. For the same molecule, the “Population Apoptotic (%)” value (HEK-293T; [11]) was 93%, the “Population Fragmented Nuclei (%)” value (HEK-293T; [11]) was 25% and the “Population Healthy Nuclei (%)” value (HEK-293T; [11]) was 1%. For the same molecule, the “Population Hoechst High Intensity Objects (%)” value (HEK-293T; [11]) was 19%, the “Population Membrane Permeable-Phenotype (%)” value (HEK-293T; [11]) was 0% and the “Population Mitochondria Different-Phenotype (%)” value (HEK-293T; [11]) was 100%. The “Population Mitotic Cells (%)” value (HEK-293T; [11]) was 6%, the “Population Normal (%)” value (HEK-293T; [11]) was 80% and the “Population Pyknosed Nuclei (%)” value (HEK-293T; [11]) was 73%. The “Population Tubulin-Different-Phenotype (%)” value (HEK-293T; [11]) was 33%, the “Total Cell Count” value (HEK-293T; [11]) was 315 and the “Population Apoptotic (%)” value (HEK-293T; [12]) was 98%. For the same molecule, the “Population Fragmented Nuclei (%)” value (HEK-293T; [12]) was 34%, the “Population Healthy Nuclei (%)” value (HEK-293T; [12]) was 17% and the “Population Hoechst High Intensity Objects (%)” value (HEK-293T; [12]) was 12%. The “Population Mitotic Cells (%)” value (HEK-293T; [12]) was 1%, the “Population Normal (%)” value (HEK-293T; [12]) was 87% and the “Population Pyknosed Nuclei (%)” value (HEK-293T; [12]) was 48%. For the same molecule, the “Population Tubulin-Different-Phenotype (%)” value (HEK-293T; [12]) was 88% and the “Total Cell Count” value (HEK-293T; [12]) was 234.
